Measurements taken from ChEMBL document CHEMBL5523695, “Discovery of small molecule benzothiazole and indole derivatives tackling tau 2N4R and α-synuclein fibrils” (Bioorg Med Chem, 2024).
Active and inactive are the calls of the source. The calls are words filed in the database; no cut-off is given here.

Key:
[1] = target: T1, Microtubule-associated protein tau (Homo sapiens, UniProt P10636); experiment: Inhibition of arachidonic acid-induced full-length four-repeat tau 2N4R (unknown origin) aggregation measured upto 19 hrs by TEM analysis
T1 sequence (P10636 whole entry): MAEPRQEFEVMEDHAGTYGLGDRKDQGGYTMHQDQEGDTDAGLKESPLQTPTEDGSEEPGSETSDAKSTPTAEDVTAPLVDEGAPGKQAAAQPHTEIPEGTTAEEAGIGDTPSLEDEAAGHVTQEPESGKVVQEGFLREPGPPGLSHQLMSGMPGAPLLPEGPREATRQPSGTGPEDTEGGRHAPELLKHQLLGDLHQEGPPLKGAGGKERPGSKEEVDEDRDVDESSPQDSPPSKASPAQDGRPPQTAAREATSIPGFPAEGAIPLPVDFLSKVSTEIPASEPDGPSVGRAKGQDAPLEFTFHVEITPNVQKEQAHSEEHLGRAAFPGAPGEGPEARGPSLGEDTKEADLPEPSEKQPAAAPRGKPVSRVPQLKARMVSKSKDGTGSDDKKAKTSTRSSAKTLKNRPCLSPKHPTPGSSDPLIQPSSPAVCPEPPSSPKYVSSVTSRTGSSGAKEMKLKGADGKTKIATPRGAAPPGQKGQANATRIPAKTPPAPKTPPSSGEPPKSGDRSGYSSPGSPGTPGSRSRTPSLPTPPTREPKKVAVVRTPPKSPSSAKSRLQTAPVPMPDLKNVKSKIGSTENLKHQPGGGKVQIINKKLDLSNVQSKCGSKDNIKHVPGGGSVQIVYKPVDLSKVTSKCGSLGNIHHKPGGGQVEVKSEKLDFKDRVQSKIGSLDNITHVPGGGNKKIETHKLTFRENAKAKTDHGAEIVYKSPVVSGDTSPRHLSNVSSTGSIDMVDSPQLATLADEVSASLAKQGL

[2] = target: T1, Microtubule-associated protein tau; experiment: Inhibition of tau 2N4R (unknown origin) aggregation expressed in Escherichia coli Rosetta BL21 cells assessed as reduction in oligomer formation at 50 to 200 uM incubated for 10 mins in presence of 53W light exposure for 60 sec by PICUP assay; conditions: dose 50-200 µM
Outline: (§1)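 Tau 2N4R or 0N4R, expressed in-house from a pET30a construct in E. coli Rosetta BL21 and purified by heat step plus SP cation exchange, used at 10 μM in 10 mM phosphate buffer. Compound at 50, 100 and 200 μM. Ru(bpy)3 at 300 μM and APS at 6 mM, 60 s light exposure. Samples boiled at 95 °C for 10 min in reducing Laemmli buffer, then 16 % SDS-PAGE with Coomassie.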

[3] = target: T1, Microtubule-associated protein tau; experiment: Inhibition of unfolded tau 2N4R (unknown origin) aggregation expressed in Escherichia coli Rosetta BL21 cells assessed as appearance of rounded structures at 100 uM measured after 72 hrs by TEM analysis
Outline: (§2)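 Recombinant tau 2N4R (6 μM) incubated with compound at 100 μM, or 0.25 % DMSO, in 10 mM PBS pH 7.4 for 72 h at 37 °C. Placed on Formvar-carbon copper grids for 1 min, rinsed, and negatively stained with 1 % uranyl acetate. TEM at 40k magnification, 100 kV.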

[4] = target: T1, Microtubule-associated protein tau; experiment: Inhibition of unfolded tau 2N4R (unknown origin) aggregation expressed in Escherichia coli Rosetta BL21 cells assessed as reduction in protein fibril formation at 100 uM measured after 72 hrs by TEM analysis; outline: as §2
[5] = (§3) Cytotoxicity against human M17D cells expressing doxycyclin-inducible alpha-syn-S3K::YFP inclusion-prone fusion protein assessed as reduction in cell confluency at 5 to 40 uM treated with compound starting from 24 hrs post plating followed by doxycyclin addition at 48 hrs and measured 96 hrs post plating by Incucyte-based analysis; type: toxicity; conditions: 72 h, dose 5-40 µM
Outline: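 Dox-inducible M17D-TR/αS-3K::YFP neuroblastoma cells seeded at 30,000 per well. Compound added 24 h after plating at 1.25–40 μM, with 0.1 % DMSO as vehicle. Dox at 1 μg/mL final was added at 48 h. At 96 h, Incucyte imaging gave confluence fold change vs vehicle. N = 2 independent experiments, 6–12 wells total. Mean ± SD, one-way ANOVA with Dunnett's test.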

[6] = target: Alpha-synuclein (Homo sapiens) (UniProt P37840); experiment: Inhibition of recombinant alpha-Synuclein (unknown origin) aggregation assessed as reduction in protein fibril formation at 100 uM measured after 68 hrs by TEM analysis
Outline: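 α-Syn (2 μM) samples taken from the ThT kinetic runs after about 68 h at 37 °C, compound at 100 μM, vehicle 0.25 % DMSO. Applied to Formvar-carbon copper grids for 1 min, washed, and stained with 1 % uranyl acetate for 1 min. Imaged by TEM at 40k magnification, 100 kV.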

[7] = target: T1, Microtubule-associated protein tau; experiment: Inhibition of unfolded tau 2N4R (unknown origin) aggregation expressed in Escherichia coli Rosetta BL21 cells assessed as reduction in formation of large dense accumulation of tau fibrils at 100 uM measured after 72 hrs by TEM analysis; outline: as §2
[8] = target: T1, Microtubule-associated protein tau; experiment: Inhibition of unfolded tau 2N4R (unknown origin) aggregation expressed in Escherichia coli Rosetta BL21 cells assessed as reduction in short and fine needle like fibrils at 100 uM measured after 72 hrs by TEM analysis; outline: as §2
[9] = target: T1, Microtubule-associated protein tau; experiment: Inhibition of human tau 0N4R aggregation expressed in Escherichia coli Rosetta BL21 cells assessed as reduction in oligomer formation at 50 to 200 uM incubated for 10 mins in presence of 53W light exposure for 60 sec by PICUP assay; conditions: dose 50-200 µM; outline: as §1
[10] = target: Alpha-synuclein (Homo sapiens) (UniProt P37840); experiment: Inhibition of recombinant alpha-Synuclein (unknown origin) aggregation assessed as reduction in fluorescence intensity by measuring residual activity at 100 uM measured every 20 mins for 40 to 70 hrs by Thioflavin T based fluorescence analysis relative to control; conditions: time 40-70 hrs
Outline: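 Recombinant α-syn (2 μM final) in 10 mM PBS pH 7.4 with 0.5 mM SDS and 300 mM NaCl. Compound at 100 μM final, ThT 20 μM, one borosilicate bead per well. Read at 37 °C every 20 min after 10 s shaking, ex 440/em 485 nm, for 40–70 h. Background was ThT plus 0.25 % DMSO without protein. Plateau fluorescence expressed as % of control, triplicates, mean ± SEM.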

[11] = target: Alpha-synuclein (Homo sapiens) (UniProt P37840); experiment: as §3, with “Inhibition of alpha-syn inclusion formation in” for “Cytotoxicity against”, “inclusions” for “cell confluency at 5 to 40 uM”; type: cell-based; conditions: time 72.0 hrs
Outline: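 M17D-TR/αS-3K::YFP cells seeded at 30,000 per well and dosed 24 h post-plating at 1.25–40 μM (vehicle 0.1 % DMSO). Transgene induced at 48 h with dox at 1 μg/mL final. At 96 h, Incucyte analysis of punctate YFP inclusions, expressed as fold change vs DMSO. Two independent experiments, 6–12 wells total, mean ± SD, Dunnett's post-hoc test.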

[12] = target: Alpha-synuclein (Homo sapiens) (UniProt P37840); experiment: Inhibition of alpha-syn (unknown origin) aggregation assessed as reduction in fluorescence by Thioflavin-T based fluorescence analysis relative to control; conditions: concentration not given here
Outline: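 Recombinant α-syn monomer (2 μM final, diluted from a 280 μM stock in 20 mM Tris-HCl pH 7.4) in 10 mM PBS pH 7.4 with 0.5 mM SDS and 300 mM NaCl, one glass bead per well. Compound 100 μM final, ThT 20 μM, 0.25% DMSO. Ex/em 440/485 nm, read every 20 min at 37 °C with shaking, 40–70 h. Triplicates. Plateau fluorescence as % of control, background-corrected.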

Compound: CCC(/C=C1\Sc2ccc(OC)cc2N1CCO)=C\c1sc2ccc(OC)cc2[n+]1CCO
- IC50 [1]: 300 nM

Compound: O=C(Nc1ccc([N+](=O)[O-])cc1)Nc1ccc2cc[nH]c2c1
- inhibition [2]: inactive
- inhibition [3]: Active
- inhibition [4]: Active
- Activity [5]: Toxic
- inhibition [6]: Active
- inhibition [7]: Active
- inhibition [8]: Active
- inhibition [9]: inactive
- Activity [10]: 3.6%
- inhibition [11]: Dose-Dependent Effect

Compound: O=C(O[C@@H]1Cc2c(O)cc(O)cc2O[C@@H]1c1cc(O)c(O)c(O)c1)c1cc(O)c(O)c(O)c1
- inhibition [12]: 90%
